# Data from publication PMC5598522 (Toxicology Reports, 2014).
# Marks after values point to notes of the source that are not given here.
# Experiments:
# dopamine D4.2 receptor = target: T1, dopamine D4.2 receptor (Homo sapiens, UniProt P21917, DEL265-296); test: Dopamine D4.2 receptor radioligand binding; conditions: 10 μM, human recombinant CHO-K1 cells
# T1 sequence (P21917 with tags, fused parts or gaps DEL265-296): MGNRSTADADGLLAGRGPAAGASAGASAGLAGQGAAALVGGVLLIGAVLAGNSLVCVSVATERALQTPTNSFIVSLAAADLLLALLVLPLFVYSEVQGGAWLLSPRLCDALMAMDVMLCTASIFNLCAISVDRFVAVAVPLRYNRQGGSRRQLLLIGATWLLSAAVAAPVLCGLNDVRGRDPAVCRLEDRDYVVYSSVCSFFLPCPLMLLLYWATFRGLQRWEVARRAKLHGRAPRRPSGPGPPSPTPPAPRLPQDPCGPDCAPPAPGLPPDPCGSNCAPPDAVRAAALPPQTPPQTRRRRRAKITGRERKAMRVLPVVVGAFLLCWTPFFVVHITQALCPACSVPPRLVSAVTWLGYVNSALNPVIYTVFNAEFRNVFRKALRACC
# Outline: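 Human recombinant receptors expressed in CHO cells (D1, D2L) or CHO-K1 cells (D4.2) were used in radioligand binding assays with [3H]SCH-23390 (D1), [3H]spiperone (D2L) or [3H]dopamine (D4.2). The test compound or its metabolite was tested at a single concentration of 10 μM. Results are expressed as percent inhibition of specific binding.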
# Wistar rats = test: Tumor findings in rat 2-year carcinogenicity bioassay; type: in vivo; conditions: female rats, 2 years
# Outline: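 Wistar Han rats, 50 per sex per group (100 control females), started at seven weeks old and gavaged daily for 2 years at 0, 20, 60 or 180 mg/kg/day (females) in 1% carboxymethylcellulose/0.1% polysorbate 80. Full tissue list was paraffin-embedded, H&E-stained, examined microscopically and peer reviewed. Histology analysed by two-tailed Fisher's exact test; tumours by multiple testing at 5% significance.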
# Protein binding, rat = type: in vitro ADME
smiles,measurement,setting,value
CCCSc1nc(N[C@@H]2C[C@H]2c2ccc(F)c(F)c2)c2nnn([C@@H]3C[C@H](OCCO)[C@@H](O)[C@H]3O)c2n1 [Ticagrelor],Inhibition of radioligand binding at the D4.2 receptor,dopamine D4.2 receptor,neither Ticagrelor nor metabolite caused inhibition
same,Mammary fibroadenoma incidence,Wistar rats; 20 mg/kg/day,22 percentage
same,Pituitary hyperplasia and adenoma incidence,Wistar rats; 20 mg/kg/day,64 percentage
same,Uterine adenocarcinoma incidence,Wistar rats; 20 mg/kg/day,10 percentage
same,Uterine adenosquamous carcinoma incidence,Wistar rats; 20 mg/kg/day,0 percentage
same,Uterine squamous cell carcinoma incidence,Wistar rats; 20 mg/kg/day,0 percentage
same,Mammary fibroadenoma incidence,Wistar rats; 60 mg/kg/day,16 percentage
same,Pituitary anterior lobe adenoma in decedent rats,Wistar rats; 60 mg/kg/day,53 percentage
same,Pituitary hyperplasia and adenoma incidence,Wistar rats; 60 mg/kg/day,73 percentage
same,Uterine adenocarcinoma incidence,Wistar rats; 60 mg/kg/day,12 percentage
same,Uterine adenosquamous carcinoma incidence,Wistar rats; 60 mg/kg/day,2 percentage
same,Uterine squamous cell carcinoma incidence,Wistar rats; 60 mg/kg/day,0 percentage
same,Mammary fibroadenoma incidence,Wistar rats; 180 mg/kg/day,2 ^* percentage
same,Pituitary anterior lobe adenoma in decedent rats,Wistar rats; 180 mg/kg/day,35 ^* percentage
same,Pituitary hyperplasia and adenoma incidence,Wistar rats; 180 mg/kg/day,50 ^* percentage
same,Uterine adenocarcinoma incidence,Wistar rats; 180 mg/kg/day,42 ^*** percentage
same,Uterine adenosquamous carcinoma incidence,Wistar rats; 180 mg/kg/day,4 percentage
same,Uterine squamous cell carcinoma incidence,Wistar rats; 180 mg/kg/day,2 percentage
same,fraction unbound,"Protein binding, rat",0.01
